Laboratory results from ChEMBL document CHEMBL3739301, “Design, synthesis and biological evaluation of tricyclic diterpene derivatives as novel neuroprotective agents against ischemic brain injury” (Eur J Med Chem, 2015).

Legend:
[1] = Neuroprotective activity against nutrient deprivation-induced neuronal cell death in Sprague-Dawley rat CGN cells at 10 uM preincubated for 24 hrs followed by induction of nutrient deprivation measured after 24 hrs relative to control; format: functional
Method in brief: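 Primary rat cerebellar granule neurons (8-day-old Sprague-Dawley pups, DIV 6-8) pretreated 24 h with compound (0.1% DMSO final), then deprived of B27 serum substitute for 24 h. MTT viability (0.5 mg/ml, 4 h) read at 570 nm against control = 100%; neuroprotection percentage derived from the basal deprived value; mean ± SD, n = 3.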

[2] = Cytotoxicity against Sprague-Dawley rat CGN cells at <10 uM after 72 hrs by MTT assay; format: cell-based
Method in brief: (§1)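 Primary cerebellar granule neurons from 8-day SD rat pups; cytosine arabinoside […] added at 24 h, used at DIV 6–8. Cells exposed to a concentration series for 72 h, 0.1% DMSO final. Viability by MTT (0.5 mg/ml, 4 h, 37 °C); formazan dissolved in DMSO, OD 570 nm. n = 3, mean ± SD.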

[3] = Neuroprotective activity against glutamate-induced neuronal cell death in Sprague-Dawley rat CGN cells at 10 uM preincubated for 24 hrs followed by glutamate challenge measured after 24 hrs relative to control; format: functional
[4] = Neuroprotective activity against glutamate-induced neuronal cell death in Sprague-Dawley rat CGN cells assessed as cell viability at 10 uM preincubated for 24 hrs followed by glutamate challenge measured after 24 hrs by MTT assay (reference value: 40.4%); format: functional; conditions: read-out: Activity
[5] = Neuroprotective activity against oxygen-glucose deprivation-induced neuronal cell death in Sprague-Dawley rat CGN cells assessed as cell viability at 10 uM preincubated for 24 hrs followed by induction of oxygen-glucose deprivation measured after 24 hrs by MTT assay (reference value: 48.7%); format: functional; conditions: read-out: Activity
neuronal = experiment: Neuroprotective activity against glutamate-induced neuronal cell death in Sprague-Dawley rat CGN cells assessed as increase in cell viability preincubated for 24 hrs followed by glutamate challenge measured after 24 hrs by MTT assay; format: functional, cell-based
[6] = Neuroprotective activity against oxygen-glucose deprivation-induced neuronal cell death in Sprague-Dawley rat CGN cells at 10 uM preincubated for 24 hrs followed by induction of oxygen-glucose deprivation measured after 24 hrs relative to control; format: functional
[7] = Neuroprotective activity against oxygen-glucose deprivation-induced neuronal cell death in Sprague-Dawley rat CGN cells assessed as cell viability at 1 uM preincubated for 24 hrs followed by induction of oxygen-glucose deprivation measured after 24 hrs by MTT assay (reference value: 48.7%); format: functional; conditions: read-out: Activity
[8] = Cytotoxicity against Sprague-Dawley rat CGN cells at 50 to 100 uM after 72 hrs by MTT assay; format: cell-based; method in brief: as §1
[9] = Permeability of the compound at 25 ug/ml after 18 hrs by PAMPA assay; format: ADME; conditions: read-out: permeability

| SMILES | Activity [1] [%] | Activity [2] | Activity [3] [%] | viability at 10 µM [4] [%] | viability at 10 µM [5] [%] | Activity (neuronal) | Activity [6] [%] | viability at 1 µM [7] [%] | Activity [8] | Papp at 18 h, 25 ug/ml [9] [×10⁻⁶ cm/s] |
| --- | --- | --- | --- | --- | --- | --- | --- | --- | --- | --- |
| COc1cc2c(cc1C(C)=O)CC[C@H]1C(C)(C)[C@@H](OC(C)=O)CC[C@]21C | 6 | Non-toxic | 67.1 | 80.4 | 60 | Dose-dependent effect | 22 | 50 | Toxic | – |
| COc1cc2c(cc1C(C)=O)CC[C@H]1C(C)(C)C(=O)CC[C@]21C | – | – | 49.2 | 69.7 | – | – | – | – | – | – |
| COc1cc2c(cc1C(=O)C(C)C)CC[C@H]1C(C)(C)[C@@H](O)CC[C@]21C | – | – | – | 38.8 | – | – | – | – | – | – |
| CCCCOC(=O)c1cc2c(cc1OC)[C@@]1(C)CC[C@H](O)C(C)(C)[C@@H]1CC2 | – | – | 51.3 | 71 | – | – | – | – | – | – |
| COc1cc2c(cc1C(=O)NCC(=O)O)CC[C@H]1C(C)(C)[C@@H](O)CC[C@]21C | – | – | 28 | 57.1 | – | – | – | – | – | – |
| COc1cc2c(cc1C(=O)O)CC[C@H]1C(C)(C)[C@@H](O)CC[C@]21C | – | – | 22.8 | 54 | – | – | – | – | – | – |
| CCC(=O)c1cc2c(cc1OC)[C@@]1(C)CC[C@H](O)C(C)(C)[C@@H]1CC2 | – | – | 38.3 | 63.2 | – | – | – | – | – | – |
| COCCC(=O)c1cc2c(cc1OC)[C@@]1(C)CC[C@H](O)C(C)(C)[C@@H]1CC2 | – | – | 52.2 | 71.5 | – | – | – | – | – | – |
| COc1cc2c(cc1C(C)=O)CC[C@H]1C(C)(C)[C@@H](OC(=O)C(F)(F)F)CC[C@]21C | 5 | Non-toxic | 68.1 | 81 | 60.5 | Dose-dependent effect | 23 | 48.2 | – | 7.31 |
| CNC(=O)c1cc2c(cc1OC)[C@@]1(C)CC[C@H](O)C(C)(C)[C@@H]1CC2 | – | – | 61.9 | 77.3 | – | – | – | – | – | – |
| C#CCNC(=O)c1cc2c(cc1OC)[C@@]1(C)CC[C@H](O)C(C)(C)[C@@H]1CC2 | 17 | Non-toxic | 69.3 | 81.7 | 67.8 | Dose-dependent effect | 37.2 | 59.7 | Toxic | – |
